Reference: ChEMBL document CHEMBL2375244 (J Med Chem, 2013)

What was measured:
T47D = experiment: Cytotoxicity against human T47D cells after 72 hrs by resazurin/resorufin-based fluorescence assay; assay type: functional, cell-based
U-266 = experiment: Cytotoxicity against human U266 cells after 72 hrs by resazurin/resorufin-based fluorescence assay; assay type: functional, cell-based; settings: U-266, 72 h
CDK2/Cyclin A2 [1] = biological target: T1, CDK2/Cyclin A2 (Homo sapiens, UniProt P24941); experiment: Inhibition of human CDK2/Cyclin A2 using PKTPKKAKKL as substrate by fluorescence assay; assay type: protein-complex assay
SK-BR-3 = experiment: Cytotoxicity against human SK-BR-3 cells after 72 hrs by resazurin/resorufin-based fluorescence assay; assay type: functional, cell-based; settings: SK-BR-3, 72 h
How it was run: (§1)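 CellTiter-Blue viability: 1200 cells per well seeded, incubated overnight at 37 °C, 5% CO₂; drugs serially diluted 2:3 in medium, four replicate wells per concentration plus four diluent-only control wells; 72 h exposure; resazurin reduction to resorufin read by fluorescence (579 nm ex/584 nm em). IC50 is the average of three data sets, each using nine concentrations between 0.004 μM and 12.5 μM.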

[2] = Cytotoxicity against human RPMI18226 cells after 72 hrs by resazurin/resorufin-based fluorescence assay; assay type: functional, cell-based; settings: RPMI18226, 72 h
MCF7 = experiment: Cytotoxicity against human MCF7 cells after 72 hrs by resazurin/resorufin-based fluorescence assay; assay type: functional, cell-based; settings: MCF7, 72 h
[3] = Cytotoxicity against mouse GC-2 cells after 72 hrs by MTT assay; assay type: functional, cell-based; settings: GC-2, 72 h
How it was run: (§2)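 Cells kept in RPMI or DMEM with 10% FBS at 37 °C, 5% CO₂ and allowed to attach overnight; 72 h with increasing inhibitor concentrations; then 1 mg/mL MTT for 3 h, DMSO solubilisation, OD read at 540 nm. Testis lines had culture conditions adapted to them. Dose-response in triplicate, 9 concentrations between 0.02 and 100 μM, averaged.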

SK-UT-1 = experiment: Cytotoxicity against human SK-UT-1 cells after 72 hrs by resazurin/resorufin-based fluorescence assay; assay type: functional, cell-based; settings: SK-UT-1, 72 h
MDA-MB-468 = experiment: Cytotoxicity against human MDA-MB-468 cells after 72 hrs by MTT assay; assay type: functional, cell-based; settings: MDA-MB-468, 72 h; how it was run: as §2
A673 [4] = experiment: Cytotoxicity against human A673 cells after 72 hrs by resazurin/resorufin-based fluorescence assay; assay type: functional, cell-based; settings: A673, 72 h
MDA-MB-231 = experiment: Cytotoxicity against human MDA-MB-231 cells after 72 hrs by resazurin/resorufin-based fluorescence assay; assay type: functional, cell-based; settings: MDA-MB-231, 72 h
[5] = Cytotoxicity against human MDA-MB-436 cells after 72 hrs by resazurin/resorufin-based fluorescence assay; assay type: functional, cell-based; settings: MDA-MB-436, 72 h
[6] = Cytotoxicity against human NCI-H929 cells after 72 hrs by resazurin/resorufin-based fluorescence assay; assay type: functional, cell-based; settings: NCI-H929, 72 h
HOS-TE85 = experiment: Cytotoxicity against human MNNG-HOS cells after 72 hrs by resazurin/resorufin-based fluorescence assay; assay type: functional, cell-based; settings: HOS-TE85, 72 h
SW872 = experiment: Cytotoxicity against human SW872 cells after 72 hrs by resazurin/resorufin-based fluorescence assay; assay type: functional, cell-based; settings: SW872, 72 h
[7] = Cytotoxicity against mouse TM4 cells after 72 hrs by MTT assay; assay type: functional, cell-based; settings: TM4, 72 h; how it was run: as §2
BT-549 = experiment: Cytotoxicity against human BT549 cells after 72 hrs by resazurin/resorufin-based fluorescence assay; assay type: functional, cell-based; settings: BT-549, 72 h; how it was run: as §1
SK-ES1 = experiment: Cytotoxicity against human SK-ES-1 cells after 72 hrs by resazurin/resorufin-based fluorescence assay; assay type: functional, cell-based; settings: SK-ES1, 72 h
[8] = Cytotoxicity against mouse GC-1 cells after 72 hrs by MTT assay; assay type: functional, cell-based; settings: GC-1, 72 h; how it was run: as §2
NCI-H929 = experiment: Induction of apoptosis in human NCI-H929 cells assessed as increase in cleaved caspase-3 level at 0.005 uM after 24 hrs by FACS flow cytometric analysis relative to control; assay type: functional
How it was run: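 Active caspase-3 was detected with a FITC-labelled monoclonal antibody by flow cytometry, and the percentage of cells with raised cleaved caspase-3 is reported. Triplicate experiments.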

A673 [9] = experiment: Induction of apoptosis in human A673 cells assessed as caspase-3 activation at 0.05 uM to 5 uM after 24 hrs by luminescence assay relative to control; assay type: functional
How it was run: (§3)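 Caspase-3/7 activation measured with a Caspase-Glo 3/7 luminescent assay. Cells were plated as for the high-throughput viability assay and exposed for 24 h to serial dilutions. EC50 was obtained from the dose-response.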

CDK2/Cyclin A2 [10] = biological target: T1, CDK2/Cyclin A2; experiment: Inhibition of human CDK2/Cyclin A2 using PKTPKKAKKL as substrate by P33-radiolabeled assay; assay type: protein-complex assay
How it was run: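 Radiometric (P33) kinase assay run by a contract lab on CDK–cyclin complexes. Inhibitor tested in duplicate at 0.05 nM to 1000 nM with ATP at 10 μM. […] For the in-house assays, IC50 was obtained by Hill-equation fitting.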

A673 [11] = experiment: Induction of apoptosis in human A673 cells assessed as caspase-3 activation after 24 hrs by luminescence assay; assay type: functional, cell-based; settings: A673, 24 h; how it was run: as §3

SMILES | IC50 (U-266) [nM] | IC50 (CDK2/Cyclin A2 [1]) [nM] | IC50 (SK-BR-3) [nM] | IC50 [2] [µM] | IC50 [3] [µM] | IC50 (SK-UT-1) [nM] | IC50 (MDA-MB-468) [nM] | IC50 (MDA-MB-231) [nM] | IC50 [5] [nM] | IC50 [6] [nM] | IC50 (HOS-TE85) [nM] | IC50 (SW872) [nM] | IC50 [7] [µM] | IC50 (BT-549) [µM] | IC50 (SK-ES1) [nM] | IC50 [8] [µM] | other results
Nc1nc(Nc2ccc(S(N)(=O)=O)cc2)sc1C(=O)c1cccc(F)c1 | 1500 | 50 | 1200 | 6.8 | 3.9 | 1600 | 800 | 1200 | 1300 | 1000 | 2200 | 3100 | 4.8 | > 10 | 1100 | 6.4 | IC50 (T47D): 980 nM; IC50 (MCF7): 1300 nM; IC50 (A673 [4]): 450 nM
CCc1cnn2c(NCc3ccc[n+]([O-])c3)cc(N3CCCC[C@H]3CCO)nc12 [DINACICLIB] | – | – | < 5 | – | – | – | – | < 5 | < 5 | – | – | – | – | > 10 | – | – | Activity (NCI-H929): 63%; Activity (A673 [9]): 280%
Nc1nc(Nc2ccc(S(N)(=O)=O)cc2)sc1C(=O)c1cccnc1 | – | 20 | – | – | > 30 | – | 2800 | – | – | – | – | – | 13 | – | – | 20 | IC50 (CDK2/Cyclin A2 [10]): 0.9 nM
COc1cccc2c1C(=O)c1c(O)c3c(c(O)c1C2=O)C[C@@](O)(C(=O)CO)C[C@@H]3O[C@H]1C[C@H](N)[C@H](O)[C@H](C)O1 [DOXORUBICIN] | 670 | – | 90 | 0.27 | – | 76 | – | – | – | 65 | 590 | 140 | – | 0.11 | 42 | – | EC50 (A673 [11]): 390 nM
